A word on the inhibition: it is the drop in the measured response relative to a control, in per cent. A word on the viability: it is a read-out of living cells in per cent, often relative to untreated cells.

The target of test [1] is Pantothenate synthetase (Mycobacterium tuberculosis (strain ATCC 25618 / H37Rv)) (UniProt P9WIL5). As to the kind of experiment: Recombinant Mtb pantothenate synthetase (PanC) inhibitors, coupled enzyme, confirmatory (AID 375; call rule not given here;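 also: 0% = full reaction with vehicle and 100% = no enzyme background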). As to conditions: coupled enzyme assay; at 10 µM, stronger effect = higher value.
A short description of test [2]: SK-BR-3 cell growth inhibitors, pilot screen, 24 h, human (AID 572;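 active = viability at or below 10% of carrier control in both of two separate runs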;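 also: compound exposure lasted between 18 and 24 h rather than exactly 24 h; 100% = carrier-treated control wells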). The note with it: SK-BR-3 viability, CellTiter-Glo luminescence, at 10 µM, stronger effect = lower value. Background: In ATP-based viability assays light output follows the ATP content of the culture.
Test [3] in a line: HUVEC growth inhibition – cell-based, human, primary screen (AID 575;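 active = viability at or below 30% in both replicate assays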;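 also: 100% = median of untreated cell wells with 0.1% DMSO on each plate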). As to conditions: HUVEC proliferation, CellTiter-Glo luminescence, 72 h; at 10 µM; stronger effect = lower value. The essentials:
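Test system: HUVEC primary cells. Quantity: 1250 endothelial cells in each well. Dosing: single-point 10 µM, DMSO 0.1% final. Incubation: 72 h treatment at 37 °C. Measured by: CTG luminescence. Control set: DMSO cell controls and MePR drug controls. Plate: collagen-coated 384-well format.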

A short description of test [4]: growth inhibitors of H69AR lung tumor, primary screen, human, duplicate replicates (AID 580;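 active = viability at or under a set limit in both replicates, limit being median viability minus 3 SD, cut at about 48% in these data, passing the limit was not always enough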;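 also: 100% = mean luminescence of untreated wells and 0% = no signal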). The note with it: H69AR lung tumor cells viability, ATP luminescence, 72 h; at 10 µM; stronger effect = lower value.
A short description of test [5]: reversal of MRP1-mediated doxorubicin resistance, pilot screen, H69AR cells, doxorubicin co-treatment (AID 601;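 active = viability loss from added drug above about 55%, and viability with drug at most 40%, in both replicates, limit read from the data, passing the limit was not always enough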). As to conditions: CellTiter-Glo, 72 h, at 10 µM; for differential viability (reversal): stronger effect = higher value.
A short description of test [6]: 384-well plate pilot, post-Golgi transport modulator project, inhibition of yeast transport mutant growth (AID 636; in the data active = inhibition above about 31%). The note with it: absorbance 615 nm, about 18 h, stronger effect = higher value.
Test [7] can be described thus: growth suppression of yeast trafficking mutant, preliminary HTS, modulators of trafficking downstream of Golgi apparatus project, 1536-format plate, OD 615 nm (AID 637). The note with it: yeast transport mutant growth, absorbance 615 nm, 18 h; stronger effect = higher value.
[8] abbreviates: H69AR cells + 2 uM doxorubicin, measured here: viability with 2 uM doxorubicin, stronger effect = lower value.
The mark [9] stands for this setting: H69AR cells, compound alone cytotoxicity.

The structures appear in SMILES notation. The source made the active and inactive calls. Rule as the data show it, unless noted: active = inhibition above about 30%; inactive = the rest.

Sequence of Pantothenate synthetase (Mycobacterium tuberculosis (strain ATCC 25618 / H37Rv)) (P9WIL5 whole entry, looked up): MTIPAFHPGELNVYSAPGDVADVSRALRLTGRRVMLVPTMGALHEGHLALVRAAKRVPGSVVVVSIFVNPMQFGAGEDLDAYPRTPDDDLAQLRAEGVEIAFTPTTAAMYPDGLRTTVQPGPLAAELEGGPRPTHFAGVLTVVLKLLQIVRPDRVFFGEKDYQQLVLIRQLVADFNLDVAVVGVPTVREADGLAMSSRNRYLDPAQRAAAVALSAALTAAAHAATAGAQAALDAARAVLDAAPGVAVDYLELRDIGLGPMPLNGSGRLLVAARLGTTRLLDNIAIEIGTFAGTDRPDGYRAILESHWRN

Take `O=C(O)CCCc1ccc(N(CCCl)CCCl)cc1`: the inhibition in test [1] is 0% (inactive); in test [6], -1.17% (inactive); in test [7] it was 0.67% (inactive). Further, the viability in test [2] was 78% (inactive); in test [3] it was 68.1% (inactive); in test [4], 81.8% (inactive); in test [5] (setting [8]) it was 99.1%; in test [5] (setting [9]), 81.8%. Besides, the differential viability (reversal) in test [5] (H69AR cells + 2 uM doxorubicin) was -17.3% (inactive).

Regarding `CC(NC(C)(C)C)C(=O)c1cccc(Cl)c1` (stereo not drawn), the inhibition in test [1] is 0% (inactive); in test [6] it was -1.17% (inactive); in test [7], 1.67% (inactive). Also, the viability in test [2] was 87% (inactive); in test [3], 74.8% (inactive); in test [4], 99.5% (inactive); in test [5] (setting [8]) it was 95.5%; in test [5] (setting [9]), 99.5%. In addition, the differential viability (reversal) in test [5] (H69AR cells + 2 uM doxorubicin) is 4.02% (inactive).

Regarding `CN(C)[C@@H]1C(=O)C(C(N)=O)=C(O)[C@@]2(O)C(=O)C3=C(O)c4c(O)cccc4[C@@](C)(O)[C@H]3C[C@@H]12`, the inhibition in test [1] is 2% (inactive); in test [6], 0.13% (inactive); in test [7], -2% (inactive). In addition, the viability in test [2] is 91% (inactive); in test [3], 102% (inactive); in test [4] it was 102% (inactive); in test [5] (setting [8]), 89.8%; in test [5] (setting [9]), 102%. The differential viability (reversal) in test [5] (H69AR cells + 2 uM doxorubicin) was 11.8% (inactive).

On to `CN1[C@@H]2CC[C@H]1CC(OC(=O)C1C=Nc3ccccc31)C2` (stereo partly drawn), for which the inhibition in test [1] was 4% (inactive); in test [6] it was 3.25% (inactive); in test [7] it was 0.5% (inactive). In addition, the viability in test [2] is 86% (inactive); in test [3], 82.4% (inactive); in test [4] it was 83.3% (inactive); in test [5] (setting [8]) it was 97.7%; in test [5] (setting [9]) it was 83.3%. In addition, the differential viability (reversal) in test [5] (H69AR cells + 2 uM doxorubicin) was -14.3% (inactive).

Regarding `CC(C)(C)P(=O)(c1ccncc1)N1CCCC1` (stereo not drawn), the inhibition in test [1] was 4% (inactive); in test [6], -7.3% (inactive); in test [7], -2.18% (inactive). Further, the viability in test [2] was 111% (inactive); in test [3] it was 105% (inactive); in test [4], 92.8% (inactive); in test [5] (setting [8]), 98.6%; in test [5] (setting [9]), 92.8%. In addition, in test [5] (H69AR cells + 2 uM doxorubicin), the differential viability (reversal) is -5.79% (inactive).

Regarding `C[N+]1(C)[C@@H]2CC(OC(=O)[C@H](CO)c3ccccc3)C[C@H]1[C@@H]1O[C@@H]12` (stereo partly drawn), the values for the inhibition in test [1], in test [6] and in test [7] were 0% (inactive), -2.21% (inactive) and 8.67% (inactive), respectively. In addition, the viability in test [2] is 97% (inactive); in test [3], 101% (inactive); in test [4] it was 106% (inactive); in test [5] (setting [8]) it was 97.7%; in test [5] (setting [9]), 106%. The differential viability (reversal) in test [5] (H69AR cells + 2 uM doxorubicin) was 8.56% (inactive).

`COP(=O)(OC)C(O)C(Cl)(Cl)Cl` (stereo not drawn): the inhibition is 0% (inactive) in test [1], -1.56% (inactive) in test [6] and -3.83% (inactive) in test [7]. The viability in test [2] was 122% (inactive); in test [3], 95.5% (inactive); in test [4], 82.6% (inactive); in test [5] (setting [8]), 85.7%; in test [5] (setting [9]), 82.6%. The differential viability (reversal) in test [5] (H69AR cells + 2 uM doxorubicin) was -3.13% (inactive).

As to `C#CCN(C)C(C)Cc1ccccc1` (stereo not drawn), the inhibition in test [1] was 5% (inactive); in test [6], -0.26% (inactive); in test [7], 2.33% (inactive). For the same molecule, the viability is 115% (inactive) in test [2]; 88.3% (inactive) in test [3]; 99.3% (inactive) in test [4]; 104% in test [5] (setting [8]); 99.3% in test [5] (setting [9]). Further, the differential viability (reversal) in test [5] (H69AR cells + 2 uM doxorubicin) was -5.18% (inactive).

As to `CC(=O)[C@@]1(O)CC[C@H]2[C@@H]3CC=C4C[C@@H](O)CC[C@]4(C)[C@H]3CC[C@@]21C`, the inhibition in test [1] was 0% (inactive); in test [6], -0.26% (inactive); in test [7], 4.33% (inactive). The viability was 89% (inactive) in test [2]; 84.6% (inactive) in test [3]; 89.8% (inactive) in test [4]; 84.3% in test [5] (setting [8]); 89.8% in test [5] (setting [9]). In addition, the differential viability (reversal) in test [5] (H69AR cells + 2 uM doxorubicin) was 5.5% (inactive).

`Cc1ccc2nc(N3CCN(C)CC3)[nH]c2c1`: the inhibition in test [1] is 0% (inactive); in test [6], 1.64% (inactive); in test [7] it was -1.13% (inactive). Further, the viability was 111% (inactive) in test [2]; 90.4% (inactive) in test [3]; 93.6% (inactive) in test [4]; 91.5% in test [5] (setting [8]); 93.6% in test [5] (setting [9]). The differential viability (reversal) in test [5] (H69AR cells + 2 uM doxorubicin) was 2.07% (inactive).

In the case of `CC(C)[C@H]1C(=O)N2CCC[C@H]2[C@]2(O)O[C@](NC(=O)[C@@H]3C=C4c5cccc6[nH]cc(c56)C[C@H]4N(C)C3)(C(C)C)C(=O)N12`, the inhibition in test [1] was 5% (inactive); in test [6], -0.78% (inactive); in test [7], 7.17% (inactive). Moreover, the viability in test [2] is 104% (inactive); in test [3], 86.4% (inactive); in test [4], 104% (inactive); in test [5] (setting [8]), 103%; in test [5] (setting [9]), 104%. For the same molecule, the differential viability (reversal) in test [5] (H69AR cells + 2 uM doxorubicin) is 0.81% (inactive).

Take `O=c1[nH]c(=O)n(-c2cccc3ccccc23)c(O)c1C=NCCCn1ccnc1`: the inhibition in test [1] is 0% (inactive); in test [6], -5.21% (inactive); in test [7], 1.27% (inactive). The viability in test [2] was 63% (inactive); in test [3], 101% (inactive); in test [4], 102% (inactive); in test [5] (setting [8]), 92%; in test [5] (setting [9]), 102%. Besides, in test [5] (H69AR cells + 2 uM doxorubicin), the differential viability (reversal) is 10% (inactive).

As to `CC1=NOC2(C)Nc3ncnn3C(c3ccccc3)C12` (stereo not drawn), the inhibition in test [1] was 0% (inactive); in test [6] it was -6.03% (inactive); in test [7] it was 7.9% (inactive). For the same molecule, the viability in test [2] was 118% (inactive); in test [3] it was 93% (inactive); in test [4], 94.5% (inactive); in test [5] (setting [8]), 97.5%; in test [5] (setting [9]) it was 94.5%. For the same molecule, the differential viability (reversal) in test [5] (H69AR cells + 2 uM doxorubicin) was -3.04% (inactive).

`Cc1ccnc(-n2c(-c3ccco3)nc3ccccc3c2=O)c1`: the inhibition is 0% (inactive) in test [1], -2.47% (inactive) in test [6] and 1.15% (inactive) in test [7]. Also, the viability in test [2] was 105% (inactive); in test [3], 107% (inactive); in test [4], 99.8% (inactive); in test [5] (setting [8]) it was 89.6%; in test [5] (setting [9]) it was 99.8%. For the same molecule, the differential viability (reversal) in test [5] (H69AR cells + 2 uM doxorubicin) is 10.2% (inactive).

As to `CN1CCN(c2c[nH]c(=O)[nH]c2=O)CC1`, the inhibition in test [1] was 0% (inactive); in test [6], -7.53% (inactive); in test [7], -6.29% (inactive). Besides, the viability in test [2] is 110% (inactive); in test [3] it was 90.6% (inactive); in test [4] it was 96.7% (inactive); in test [5] (setting [8]), 91.6%; in test [5] (setting [9]), 96.7%. Moreover, the differential viability (reversal) in test [5] (H69AR cells + 2 uM doxorubicin) is 5.06% (inactive).

`COc1ccc(CC[n+]2cc(/N=C(\C)[O-])on2)cc1OC`: the inhibition in test [1] was 0% (inactive); in test [6], 0.52% (inactive); in test [7], 4.26% (inactive). In addition, the viability in test [2] is 146% (inactive); in test [3], 93.9% (inactive); in test [4] it was 92.1% (inactive); in test [5] (setting [8]) it was 95.2%; in test [5] (setting [9]) it was 92.1%. In addition, the differential viability (reversal) in test [5] (H69AR cells + 2 uM doxorubicin) is -3.11% (inactive).

As to `O=c1[nH]c2ccccc2n1CCCN1CCC(n2c(=O)[nH]c3cc(Cl)ccc32)CC1`, the inhibition was 0% (inactive) in test [1], -2.47% (inactive) in test [6] and -0.17% (inactive) in test [7]. Further, the viability in test [2] was 91% (inactive); in test [3], 97.8% (inactive); in test [4], 76% (inactive); in test [5] (setting [8]), 82.5%; in test [5] (setting [9]), 76%. Moreover, the differential viability (reversal) in test [5] (H69AR cells + 2 uM doxorubicin) was -6.47% (inactive).
